Laboratory results reported in paper PMC3101112 (Cancer Management and Research, 2011).
“And” between values parts separate entries of the source, which are not always exact repeats. Identical values can stand only once.

Key:
[1] = system: CYP3A4, CYP2D6, and CYP2C9; test: Drug-drug interaction cocktail; assay type: in vivo, human; conditions: AML patients, cocktail before and after multiple doses of 50 mg/day
In short: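 The probe cocktail was midazolam 0.2 mg (CYP3A4), dextromethorphan 30 mg (CYP2D6) and tolbutamide 500 mg (CYP2C9), given after a two-hour fast. It was dosed ~7 days before the single test-compound dose and again after two or four weeks of daily 50 mg oral test compound. Probe plasma concentration–time profiles were compared before and after treatment.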

[2] = system: MV4-11 cells containing the FLT3-ITD mutation; conditions: animals; cited from earlier work
EPHB2 = EPHB2 (Homo sapiens, UniProt P29323); test: Biochemical inhibition profile, EPHB2; conditions: read-out: Biochemical Inhibition Profile IC50, EPHB2
Chain of EPHB2 (P29323 19-1055): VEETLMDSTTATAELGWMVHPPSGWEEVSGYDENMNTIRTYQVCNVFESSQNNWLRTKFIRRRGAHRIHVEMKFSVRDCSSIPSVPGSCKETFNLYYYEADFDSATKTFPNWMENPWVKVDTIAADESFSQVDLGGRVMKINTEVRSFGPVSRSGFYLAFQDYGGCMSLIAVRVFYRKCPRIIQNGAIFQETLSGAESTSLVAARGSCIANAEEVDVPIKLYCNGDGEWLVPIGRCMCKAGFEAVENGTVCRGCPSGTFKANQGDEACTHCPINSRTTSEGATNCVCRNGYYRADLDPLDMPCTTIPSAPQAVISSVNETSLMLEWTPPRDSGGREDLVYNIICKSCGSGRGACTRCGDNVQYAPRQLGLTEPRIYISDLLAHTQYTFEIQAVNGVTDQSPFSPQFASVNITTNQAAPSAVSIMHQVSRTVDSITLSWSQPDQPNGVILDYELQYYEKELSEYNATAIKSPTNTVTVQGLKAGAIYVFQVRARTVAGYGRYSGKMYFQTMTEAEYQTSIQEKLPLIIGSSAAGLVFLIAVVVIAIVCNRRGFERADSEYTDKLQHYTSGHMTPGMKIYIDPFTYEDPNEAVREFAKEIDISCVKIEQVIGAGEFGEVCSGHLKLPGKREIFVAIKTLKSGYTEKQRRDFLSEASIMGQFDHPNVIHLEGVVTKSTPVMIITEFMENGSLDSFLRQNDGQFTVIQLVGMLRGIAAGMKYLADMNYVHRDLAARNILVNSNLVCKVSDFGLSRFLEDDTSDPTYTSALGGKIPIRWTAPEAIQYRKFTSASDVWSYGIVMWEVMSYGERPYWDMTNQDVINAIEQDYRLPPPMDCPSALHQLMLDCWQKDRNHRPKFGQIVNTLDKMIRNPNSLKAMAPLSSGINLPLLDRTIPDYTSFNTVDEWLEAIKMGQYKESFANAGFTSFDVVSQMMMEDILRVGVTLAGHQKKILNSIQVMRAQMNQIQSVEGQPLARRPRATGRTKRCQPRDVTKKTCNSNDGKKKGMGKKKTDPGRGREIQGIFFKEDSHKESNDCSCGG

VEGF-R1 = VEGF-R1 (Homo sapiens, UniProt P17948); test: Biochemical inhibition profile, VEGF-R1; conditions: read-out: Biochemical Inhibition Profile IC50, VEGF-R1
Chain of VEGF-R1 (P17948 27-1338): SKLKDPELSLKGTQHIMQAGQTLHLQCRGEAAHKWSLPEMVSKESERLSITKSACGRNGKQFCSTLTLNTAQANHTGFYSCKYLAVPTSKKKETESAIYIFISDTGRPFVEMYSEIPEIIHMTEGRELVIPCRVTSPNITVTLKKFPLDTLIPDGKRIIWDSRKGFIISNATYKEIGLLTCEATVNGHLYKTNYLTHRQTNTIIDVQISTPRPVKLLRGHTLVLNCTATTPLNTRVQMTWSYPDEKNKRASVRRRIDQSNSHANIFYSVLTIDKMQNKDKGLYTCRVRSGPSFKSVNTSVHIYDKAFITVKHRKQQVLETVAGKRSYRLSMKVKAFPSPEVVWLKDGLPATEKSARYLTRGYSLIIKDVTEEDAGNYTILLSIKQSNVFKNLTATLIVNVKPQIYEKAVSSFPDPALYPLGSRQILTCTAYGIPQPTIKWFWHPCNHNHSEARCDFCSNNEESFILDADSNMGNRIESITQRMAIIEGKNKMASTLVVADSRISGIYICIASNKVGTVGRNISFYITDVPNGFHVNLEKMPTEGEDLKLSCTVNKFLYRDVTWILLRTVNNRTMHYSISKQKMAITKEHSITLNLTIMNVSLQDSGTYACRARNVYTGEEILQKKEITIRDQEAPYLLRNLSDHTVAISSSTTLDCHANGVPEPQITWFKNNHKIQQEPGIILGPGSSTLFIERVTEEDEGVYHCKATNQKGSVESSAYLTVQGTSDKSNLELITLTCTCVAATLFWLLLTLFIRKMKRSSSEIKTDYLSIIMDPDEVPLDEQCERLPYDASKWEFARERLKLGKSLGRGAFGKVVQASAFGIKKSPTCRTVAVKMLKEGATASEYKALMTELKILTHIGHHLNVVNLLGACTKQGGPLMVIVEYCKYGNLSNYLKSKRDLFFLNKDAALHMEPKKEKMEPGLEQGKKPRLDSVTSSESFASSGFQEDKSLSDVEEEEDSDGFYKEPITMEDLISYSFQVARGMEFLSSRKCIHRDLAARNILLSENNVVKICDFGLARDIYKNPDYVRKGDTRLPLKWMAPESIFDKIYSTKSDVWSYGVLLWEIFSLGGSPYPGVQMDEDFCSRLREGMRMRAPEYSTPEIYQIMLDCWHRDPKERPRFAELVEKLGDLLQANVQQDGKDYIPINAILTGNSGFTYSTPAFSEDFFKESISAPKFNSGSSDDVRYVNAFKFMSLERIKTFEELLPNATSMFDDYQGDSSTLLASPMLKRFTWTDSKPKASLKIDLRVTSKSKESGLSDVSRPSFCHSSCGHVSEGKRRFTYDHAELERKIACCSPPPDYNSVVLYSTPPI

FLT4 = FLT4 (Homo sapiens, UniProt P35916); test: Biochemical inhibition profile, FLT4; conditions: read-out: Biochemical Inhibition Profile IC50, FLT4
Chain of FLT4 (P35916 25-1363): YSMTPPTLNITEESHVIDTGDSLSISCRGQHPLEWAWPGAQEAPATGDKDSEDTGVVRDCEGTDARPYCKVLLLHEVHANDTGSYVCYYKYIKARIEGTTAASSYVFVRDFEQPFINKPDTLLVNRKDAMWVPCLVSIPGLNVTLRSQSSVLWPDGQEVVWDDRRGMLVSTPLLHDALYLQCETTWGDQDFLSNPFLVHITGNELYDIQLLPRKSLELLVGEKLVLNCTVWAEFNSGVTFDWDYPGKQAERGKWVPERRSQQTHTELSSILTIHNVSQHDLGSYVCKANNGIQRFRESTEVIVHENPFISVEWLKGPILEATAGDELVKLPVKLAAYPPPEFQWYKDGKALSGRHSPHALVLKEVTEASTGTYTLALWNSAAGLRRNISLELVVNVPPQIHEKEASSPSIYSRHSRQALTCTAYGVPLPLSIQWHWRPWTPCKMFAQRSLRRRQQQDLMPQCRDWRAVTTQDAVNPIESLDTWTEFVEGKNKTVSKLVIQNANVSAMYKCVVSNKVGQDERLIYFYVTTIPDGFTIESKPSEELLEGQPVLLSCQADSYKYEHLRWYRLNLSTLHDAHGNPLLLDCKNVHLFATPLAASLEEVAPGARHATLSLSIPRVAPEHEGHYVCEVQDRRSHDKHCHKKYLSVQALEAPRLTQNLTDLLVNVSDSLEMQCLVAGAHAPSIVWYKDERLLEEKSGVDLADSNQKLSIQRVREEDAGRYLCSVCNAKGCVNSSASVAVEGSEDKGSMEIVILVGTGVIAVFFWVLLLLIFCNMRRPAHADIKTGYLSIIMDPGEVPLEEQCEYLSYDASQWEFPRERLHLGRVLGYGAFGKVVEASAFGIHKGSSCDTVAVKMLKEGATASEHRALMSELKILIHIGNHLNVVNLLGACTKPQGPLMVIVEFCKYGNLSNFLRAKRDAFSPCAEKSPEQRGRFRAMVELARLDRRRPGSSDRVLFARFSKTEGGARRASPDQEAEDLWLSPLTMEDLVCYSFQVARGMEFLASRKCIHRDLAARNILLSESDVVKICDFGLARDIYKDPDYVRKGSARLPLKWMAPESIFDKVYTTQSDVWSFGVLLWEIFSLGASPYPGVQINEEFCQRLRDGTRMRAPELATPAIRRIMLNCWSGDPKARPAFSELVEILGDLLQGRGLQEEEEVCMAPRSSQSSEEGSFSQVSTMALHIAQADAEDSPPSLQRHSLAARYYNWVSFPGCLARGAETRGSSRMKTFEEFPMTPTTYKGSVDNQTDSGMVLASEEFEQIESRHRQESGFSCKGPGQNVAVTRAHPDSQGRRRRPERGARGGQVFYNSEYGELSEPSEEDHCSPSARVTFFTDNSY

TIE2 = TIE2 (Homo sapiens, UniProt Q02763); test: Cell-based target inhibition assay, CHO - Clone113, pTIE2; conditions: read-out: Cell-Based Target Inhibition Assays IC50, pTIE2 pY99, stable over-expression of TIE2
Chain of TIE2 (Q02763 23-1124): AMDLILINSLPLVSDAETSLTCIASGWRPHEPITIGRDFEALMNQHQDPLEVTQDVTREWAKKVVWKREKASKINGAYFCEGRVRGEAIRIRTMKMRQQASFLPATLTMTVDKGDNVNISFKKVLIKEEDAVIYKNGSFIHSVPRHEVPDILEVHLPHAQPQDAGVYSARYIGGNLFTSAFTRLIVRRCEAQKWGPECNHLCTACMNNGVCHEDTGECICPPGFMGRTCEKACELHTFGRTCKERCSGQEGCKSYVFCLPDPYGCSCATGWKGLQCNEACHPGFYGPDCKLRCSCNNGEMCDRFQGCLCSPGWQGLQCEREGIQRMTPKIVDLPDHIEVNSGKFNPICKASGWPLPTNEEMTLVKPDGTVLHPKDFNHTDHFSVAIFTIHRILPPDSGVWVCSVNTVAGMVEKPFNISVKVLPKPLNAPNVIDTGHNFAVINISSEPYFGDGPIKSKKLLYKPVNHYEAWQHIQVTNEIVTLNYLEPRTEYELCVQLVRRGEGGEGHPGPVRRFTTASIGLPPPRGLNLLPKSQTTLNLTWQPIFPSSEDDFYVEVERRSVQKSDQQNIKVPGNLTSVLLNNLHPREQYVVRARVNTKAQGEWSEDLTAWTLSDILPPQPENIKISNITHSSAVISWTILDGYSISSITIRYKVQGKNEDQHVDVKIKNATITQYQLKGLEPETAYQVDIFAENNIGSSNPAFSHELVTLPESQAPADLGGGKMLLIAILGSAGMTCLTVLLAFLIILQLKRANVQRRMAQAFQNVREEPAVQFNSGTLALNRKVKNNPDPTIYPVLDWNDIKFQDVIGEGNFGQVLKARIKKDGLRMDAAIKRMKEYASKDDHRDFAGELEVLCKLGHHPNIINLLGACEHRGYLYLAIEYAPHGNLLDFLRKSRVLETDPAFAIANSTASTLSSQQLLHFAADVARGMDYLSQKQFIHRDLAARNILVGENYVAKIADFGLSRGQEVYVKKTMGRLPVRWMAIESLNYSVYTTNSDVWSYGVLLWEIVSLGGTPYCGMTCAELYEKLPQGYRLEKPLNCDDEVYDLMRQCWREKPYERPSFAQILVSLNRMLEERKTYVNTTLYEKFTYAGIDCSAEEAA

EPHA1 = EPHA1 (Homo sapiens, UniProt P21709); test: Biochemical inhibition profile, EPHA1; conditions: read-out: Biochemical Inhibition Profile IC50, EPHA1
[3] = system: pFLT3, pcKIT, pS6 in AML blasts; test: Flow cytometry of phosphoproteins in AML blasts of patients; assay type: in vivo, human; conditions: after multiple dosing 50 mg/day; at least three patients (B, C, and E)
In short: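 Patient blood or marrow samples reached a central lab within 48 h. […] Peripheral CD34+CD11− cells were gated on a 3-laser FACSCanto II. Sampling was predose, day 1, 8, 15 and end of study. Read-out was MEFL.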

[4] = Plasma pharmacokinetics in patients with relapsed AML; assay type: in vivo, human
In short: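 Relapsed AML patients got 50 mg test compound orally after an ~8 h fast, without the probe cocktail. Plasma was sampled over 48 h after a single dose and over 12 h after one week of once-daily dosing. Tmax, Cmax, AUC and oral clearance came from noncompartmental analysis.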

EPHB4 = EPHB4 (Homo sapiens, UniProt P54760); conditions: read-out: Biochemical Inhibition Profile IC50, EPHB4
[5] = QTc assessment in patients with relapsed AML; assay type: in vivo, human; conditions: after the single-dose administration, 48-hour follow-up
In short: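 QTc was corrected by both Bazett and Fridericia formulas and compared with baseline across the 48 h after a single 50 mg oral dose. QTc was set against test-compound plasma concentration. Grade 3 was defined as >500 msec or a rise of >60 msec from baseline, confirmed by 12-lead ECG.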

EPHA8 = EPHA8 (Homo sapiens, UniProt P29322); test: Biochemical inhibition profile, EPHA8; conditions: read-out: Biochemical Inhibition Profile IC50, EPHA8
[6] = AML patients, single and multiple oral doses 50 mg
[7] = Visit 0, single oral dose 50 mg, Max of N 5
[8] = Visit 0, single oral dose 50 mg, Min of N 5
[9] = Visit 0, single oral dose 50 mg, individual subjects (AML patients)
[10] = Visit 1, multiple oral doses 50 mg once daily, Max of N 5
[11] = Visit 1, multiple oral doses 50 mg once daily, Min of N 5
[12] = Visit 2, after multiple oral doses 50 mg, Max of N 2
[13] = Visit 2, after multiple oral doses 50 mg, Min of N 2

In the case of `Cc1cc(-c2ccn3c(-c4ccc(CC(=O)Nc5cccc(C(F)(F)F)c5)c(F)c4)cnc3c2)ccn1` [LY2457546], the “Drug-drug interactions with midazolam, tolbutamide, and dextromethorphan” value [1] is given as “No consistent drug–drug interactions”, the “Potency relative to sunitinib in controlling leukemia growth” value [2] is given as 10 fold and the IC50 (EPHB2) is given as 45.7 nM. For the same compound, the IC50 (VEGF-R1) was 30.6 nM, the IC50 (FLT4) was 1.56 nM and the IC50 (TIE2) was 166 nM. For the same compound, the IC50 (EPHA1) was 616 nM, the “Expression of pFLT3 and pcKIT” value [3] was “reduced expression” and the “Elimination within 24 hours” value ([4]; AML patients, 50 mg/day orally) was “virtually no elimination”. For the same compound, the Accumulation in plasma [4, 6] was “Extensive accumulation”, the Terminal elimination half-life [4, 6] was “no terminal elimination half-life could be defined” and the “AUC0_24, Max” value [4, 7] was 41500 ng·h/mL. The “AUClast, Max” value [4, 7] was 79200 ng·h/mL, the “Clast, Max” value [4, 7] was 1354.06 ng/mL and the “Cmax, Max” value [4, 7] was 2406.55 ng/mL. The “Tlast, Max” value [4, 7] was 48 h, the “Tmax, Max” value [4, 7] was 48 h and the “AUC0_24, Min” value [4, 8] was 1850 ng·h/mL. The “AUClast, Min” value [4, 8] was 1850 ng·h/mL, the “Clast, Min” value [4, 8] was 78.459 ng/mL and the “Cmax, Min” value [4, 8] was 105.113 ng/mL. The “Tlast, Min” value [4, 8] was 24 h, the “Tmax, Min” value [4, 8] was 2 h and the AUC0_24 [4, 9] was 2520 ng·h/mL and 8930 ng·h/mL and 41500 ng·h/mL and 1850 ng·h/mL and 3420 ng·h/mL. For the same compound, the AUClast [4, 9] was 6030 ng·h/mL and 16100 ng·h/mL and 79200 ng·h/mL and 1850 ng·h/mL and 3420 ng·h/mL, the Clast [4, 9] was 154.876 ng/mL and 302.003 ng/mL and 1354.06 ng/mL and 105.113 ng/mL and 78.459 ng/mL and the Cmax [4, 9] was 154.876 ng/mL and 604.581 ng/mL and 2406.55 ng/mL and 105.113 ng/mL and 394.238 ng/mL. For the same compound, the Tlast [4, 9] was 48 h and 24 h, the Tmax [4, 9] was 48 h and 2 h and 4 h and 24 h and the “AUC0_24, Max” value ([4]; Visit 1, multiple oral doses 50 mg once daily, Max of N 3) was 69100 ng·h/mL. The “AUClast, Max” value [4, 10] was 69200 ng·h/mL, the “Clast, Max” value [4, 10] was 2830.537 ng/mL and the “Cmax, Max” value [4, 10] was 3812.913 ng/mL. For the same compound, the “Tlast, Max” value [4, 10] was 48 h, the “Tmax, Max” value [4, 10] was 8 h and the “AUC0_24, Min” value ([4]; Visit 1, multiple oral doses 50 mg once daily, Min of N 3) was 2320 ng·h/mL. The “AUClast, Min” value [4, 11] was 3610 ng·h/mL, the “Clast, Min” value [4, 11] was 28.097 ng/mL and the “Cmax, Min” value [4, 11] was 123.44 ng/mL. For the same compound, the “Tlast, Min” value [4, 11] was 8 h, the “Tmax, Min” value [4, 11] was 0 h and the “AUC0_24, Max” value [4, 12] was 41500 ng·h/mL. For the same compound, the “AUClast, Max” value [4, 12] was 93400 ng·h/mL, the “Clast, Max” value [4, 12] was 2190.006 ng/mL and the “Cmax, Max” value [4, 12] was 2190.006 ng/mL. For the same compound, the “Tlast, Max” value [4, 12] was 48 h, the “Tmax, Max” value [4, 12] was 48 h and the “AUC0_24, Min” value [4, 13] was 18500 ng·h/mL. The “AUClast, Min” value [4, 13] was 38400 ng·h/mL, the “Clast, Min” value [4, 13] was 708.777 ng/mL and the “Cmax, Min” value [4, 13] was 1087.972 ng/mL. The “Tlast, Min” value [4, 13] was 48 h, the “Tmax, Min” value [4, 13] was 0 h and the IC50 (EPHB4) was 39.8 nM. The “QTc prolongation after Bazet and Fridericia corrections” value [5] was “not present” and the IC50 (EPHA8) was 33.5 nM.
